From ChEMBL document CHEMBL3734675, “Synthesis, antimycobacterial and antibacterial activity of fluoroquinolone derivatives containing an 3-alkoxyimino-4-(cyclopropylanimo)methylpyrrolidine moiety” (2015)
Values after ≈ are worked out from the molar mass of the structure shown.

Legend:
Assay type in all cases: functional
[1] = tested on: Mycobacterium tuberculosis; assay: Antimycobacterial activity against Mycobacterium tuberculosis H37Rv ATCC 27294 incubated for 7 days by microplate Alamar Blue assay; conditions: H37Rv ATCC 27294, 168 h
How it was run: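 Fluorescence read-out. MIC is the lowest concentration that reduces fluorescence by at least 90% relative to the mean of replicate bacterium-only controls. Isoniazid and rifampicin were included as reference drugs.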

Escherichia coli [2] = assay: Antibacterial activity against Escherichia coli ATCC 25922 after 18 to 24 hrs by two-fold serial dilution method
How it was run: (§1)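 Twofold serial dilution in agar media against Gram-positive and Gram-negative strains. Plates incubated at 35 °C for 18–24 h. MIC read as the lowest compound concentration giving complete inhibition of bacterial growth.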

Escherichia coli [3] = assay: Antibacterial activity against extended-spectrum beta-lactamase producing Escherichia coli 14-1 after 18 to 24 hrs by two-fold serial dilution method; how it was run: as §1
Escherichia coli [4] = assay: Antibacterial activity against extended-spectrum beta-lactamase producing Escherichia coli 14-2 after 18 to 24 hrs by two-fold serial dilution method; how it was run: as §1
Escherichia coli [5] = assay: Antibacterial activity against Escherichia coli 14-1 after 18 to 24 hrs by two-fold serial dilution method; how it was run: as §1
Escherichia coli [6] = assay: Antibacterial activity against Escherichia coli 14-2 after 18 to 24 hrs by two-fold serial dilution method; how it was run: as §1
Klebsiella pneumoniae [7] = assay: Antibacterial activity against extended-spectrum beta-lactamase producing Klebsiella pneumoniae 14-17 after 18 to 24 hrs by two-fold serial dilution method; how it was run: as §1
Klebsiella pneumoniae [8] = assay: Antibacterial activity against extended-spectrum beta-lactamase producing Klebsiella pneumoniae 14-18 after 18 to 24 hrs by two-fold serial dilution method; how it was run: as §1
Klebsiella pneumoniae [9] = assay: Antibacterial activity against extended-spectrum beta-lactamase producing Klebsiella pneumoniae 14-19 after 18 to 24 hrs by two-fold serial dilution method; how it was run: as §1
Klebsiella pneumoniae [10] = assay: Antibacterial activity against Klebsiella pneumoniae 14-1 after 18 to 24 hrs by two-fold serial dilution method; how it was run: as §1
Klebsiella pneumoniae [11] = assay: Antibacterial activity against Klebsiella pneumoniae 14-2 after 18 to 24 hrs by two-fold serial dilution method; how it was run: as §1
Klebsiella pneumoniae [12] = assay: Antibacterial activity against Klebsiella pneumoniae 14-3 after 18 to 24 hrs by two-fold serial dilution method; how it was run: as §1
Klebsiella pneumoniae [13] = assay: Antibacterial activity against Klebsiella pneumoniae 14-4 after 18 to 24 hrs by two-fold serial dilution method; how it was run: as §1
Pseudomonas aeruginosa [14] = assay: Antibacterial activity against Pseudomonas aeruginosa ATCC 27853 after 18 to 24 hrs by two-fold serial dilution method; how it was run: as §1
Pseudomonas aeruginosa [15] = assay: Antibacterial activity against Pseudomonas aeruginosa 14-9 after 18 to 24 hrs by two-fold serial dilution method; how it was run: as §1
Pseudomonas aeruginosa [16] = assay: Antibacterial activity against Pseudomonas aeruginosa 14-14 after 18 to 24 hrs by two-fold serial dilution method; how it was run: as §1
Pseudomonas aeruginosa [17] = assay: Antibacterial activity against Pseudomonas aeruginosa 14-15 after 18 to 24 hrs by two-fold serial dilution method; how it was run: as §1
Pseudomonas aeruginosa [18] = assay: Antibacterial activity against Pseudomonas aeruginosa 14-16 after 18 to 24 hrs by two-fold serial dilution method; how it was run: as §1
Staphylococcus aureus [19] = assay: Antibacterial activity against Staphylococcus aureus CMCC 26003 after 18 to 24 hrs by two-fold serial dilution method; how it was run: as §1
Staphylococcus aureus [20] = assay: Antibacterial activity against methicillin-sensitive Staphylococcus aureus 14-1 after 18 to 24 hrs by two-fold serial dilution method; how it was run: as §1
Staphylococcus aureus [21] = assay: Antibacterial activity against methicillin-sensitive Staphylococcus aureus 14-3 after 18 to 24 hrs by two-fold serial dilution method; how it was run: as §1
Staphylococcus aureus [22] = assay: Antibacterial activity against methicillin-sensitive Staphylococcus aureus 14-4 after 18 to 24 hrs by two-fold serial dilution method; how it was run: as §1
Staphylococcus aureus [23] = assay: Antibacterial activity against methicillin-resistant Staphylococcus aureus 14-4 after 18 to 24 hrs by two-fold serial dilution method
How it was run: (§2)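 Agar media, standard twofold serial dilution. MIC is the lowest concentration giving complete inhibition of bacterial growth after incubation at 35 °C for 18–24 h. Ciprofloxacin and levofloxacin were run as comparators.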

Staphylococcus aureus [24] = assay: Antibacterial activity against methicillin-resistant Staphylococcus aureus 14-5 after 18 to 24 hrs by two-fold serial dilution method; how it was run: as §2
[25] = tested on: Staphylococcus epidermidis; assay: Antibacterial activity against methicillin-sensitive Staphylococcus epidermidis 14-2 after 18 to 24 hrs by two-fold serial dilution method; how it was run: as §1
[26] = tested on: Staphylococcus epidermidis; assay: Antibacterial activity against methicillin-resistant Staphylococcus epidermidis 14-21 after 18 to 24 hrs by two-fold serial dilution method; how it was run: as §2
[27] = tested on: Staphylococcus epidermidis; assay: Antibacterial activity against methicillin-resistant Staphylococcus epidermidis 14-22 after 18 to 24 hrs by two-fold serial dilution method; how it was run: as §2
[28] = tested on: Staphylococcus epidermidis; assay: Antibacterial activity against methicillin-resistant Staphylococcus epidermidis 14-37 after 18 to 24 hrs by two-fold serial dilution method; how it was run: as §2
[29] = tested on: Staphylococcus epidermidis; assay: Antibacterial activity against methicillin-resistant Staphylococcus epidermidis 14-39 after 18 to 24 hrs by two-fold serial dilution method; how it was run: as §2
Streptococcus pneumoniae = assay: Antibacterial activity against methicillin-resistant Streptococcus pneumoniae ATCC 19615 after 18 to 24 hrs by two-fold serial dilution method; how it was run: as §2
Enterococcus faecium [30] = assay: Antibacterial activity against Enterococcus faecium 14-2 after 18 to 24 hrs by two-fold serial dilution method; how it was run: as §1
Enterococcus faecium [31] = assay: Antibacterial activity against Enterococcus faecium 14-5 after 18 to 24 hrs by two-fold serial dilution method; how it was run: as §1
Enterococcus faecium [32] = assay: Antibacterial activity against Enterococcus faecium 14-6 after 18 to 24 hrs by two-fold serial dilution method; how it was run: as §1
Enterococcus faecalis [33] = assay: Antibacterial activity against Enterococcus faecalis 14-1 after 18 to 24 hrs by two-fold serial dilution method; how it was run: as §1
Enterococcus faecalis [34] = assay: Antibacterial activity against Enterococcus faecalis 14-2 after 18 to 24 hrs by two-fold serial dilution method; how it was run: as §1

Structure (SMILES) | MIC (Escherichia coli [2]) | MIC (Escherichia coli [3]) | MIC (Escherichia coli [4]) | MIC (Escherichia coli [5]) | MIC (Escherichia coli [6]) | MIC (Klebsiella pneumoniae [7]) | MIC (Klebsiella pneumoniae [8]) | MIC (Klebsiella pneumoniae [9]) | MIC (Klebsiella pneumoniae [10]) | MIC (Klebsiella pneumoniae [11]) | MIC (Klebsiella pneumoniae [12]) | MIC (Klebsiella pneumoniae [13]) | MIC (Pseudomonas aeruginosa [14]) | MIC (Pseudomonas aeruginosa [15]) | MIC (Pseudomonas aeruginosa [16]) | MIC (Pseudomonas aeruginosa [17]) | MIC (Pseudomonas aeruginosa [18]) | MIC (Staphylococcus aureus [19]) | MIC (Staphylococcus aureus [20]) | MIC (Staphylococcus aureus [21]) | also measured
NNC(=O)c1ccncc1 [ISONIAZID] |  |  |  |  |  |  |  |  |  |  |  |  |  |  |  |  |  |  |  |  | MIC90 [1]: 0.05 µg/mL (≈ 0.365 µM)
O=C(O)c1cn(C2CC2)c2nc(N3C/C(=N/OCc4ccccc4)C(CNC4CC4)C3)c(F)cc2c1=O (centres undefined) | 4 µg/mL (≈ 7.91 µM) | 32 µg/mL (≈ 63.3 µM) | > 128 µg/mL | > 128 µg/mL | > 128 µg/mL | 128 µg/mL (≈ 253 µM) | 128 µg/mL (≈ 253 µM) | 128 µg/mL (≈ 253 µM) | 64 µg/mL (≈ 127 µM) | 64 µg/mL (≈ 127 µM) | 128 µg/mL (≈ 253 µM) | > 128 µg/mL | 64 µg/mL (≈ 127 µM) | 64 µg/mL (≈ 127 µM) | 64 µg/mL (≈ 127 µM) | 128 µg/mL (≈ 253 µM) | 64 µg/mL (≈ 127 µM) | < 0.008 µg/mL | 8 µg/mL (≈ 15.8 µM) | 4 µg/mL (≈ 7.91 µM) | MIC (Staphylococcus aureus [22]): 8 µg/mL (≈ 15.8 µM); MIC (Staphylococcus aureus [23]): > 128 µg/mL; MIC (Staphylococcus aureus [24]): 16 µg/mL (≈ 31.6 µM); MIC [25]: 64 µg/mL (≈ 127 µM); MIC [26]: 16 µg/mL (≈ 31.6 µM); MIC [27]: 16 µg/mL (≈ 31.6 µM); MIC [28]: 16 µg/mL (≈ 31.6 µM); MIC [29]: 32 µg/mL (≈ 63.3 µM); MIC (Streptococcus pneumoniae): 8 µg/mL (≈ 15.8 µM); MIC (Enterococcus faecium [30]): 16 µg/mL (≈ 31.6 µM); MIC (Enterococcus faecium [31]): 32 µg/mL (≈ 63.3 µM); MIC (Enterococcus faecium [32]): 8 µg/mL (≈ 15.8 µM); MIC (Enterococcus faecalis [33]): 64 µg/mL (≈ 127 µM); MIC (Enterococcus faecalis [34]): 1 µg/mL (≈ 1.98 µM)
CCO/N=C1/CN(c2nc3c(cc2F)c(=O)c(C(=O)O)cn3C2CC2)CC1CNC1CC1 (centres undefined) | 2 µg/mL (≈ 4.51 µM) | 8 µg/mL (≈ 18 µM) | 128 µg/mL (≈ 289 µM) | 128 µg/mL (≈ 289 µM) | 128 µg/mL (≈ 289 µM) | 8 µg/mL (≈ 18 µM) | 8 µg/mL (≈ 18 µM) | 8 µg/mL (≈ 18 µM) | 32 µg/mL (≈ 72.2 µM) | 32 µg/mL (≈ 72.2 µM) | 128 µg/mL (≈ 289 µM) | 128 µg/mL (≈ 289 µM) | 8 µg/mL (≈ 18 µM) | 8 µg/mL (≈ 18 µM) | 32 µg/mL (≈ 72.2 µM) | 32 µg/mL (≈ 72.2 µM) | 16 µg/mL (≈ 36.1 µM) | < 0.008 µg/mL | 8 µg/mL (≈ 18 µM) | 8 µg/mL (≈ 18 µM) | MIC (Staphylococcus aureus [22]): 8 µg/mL (≈ 18 µM); MIC (Staphylococcus aureus [23]): 128 µg/mL (≈ 289 µM); MIC (Staphylococcus aureus [24]): 8 µg/mL (≈ 18 µM); MIC [25]: 128 µg/mL (≈ 289 µM); MIC [26]: 16 µg/mL (≈ 36.1 µM); MIC [27]: 16 µg/mL (≈ 36.1 µM); MIC [28]: 32 µg/mL (≈ 72.2 µM); MIC [29]: 16 µg/mL (≈ 36.1 µM); MIC (Streptococcus pneumoniae): 2 µg/mL (≈ 4.51 µM); MIC (Enterococcus faecium [30]): 32 µg/mL (≈ 72.2 µM); MIC (Enterococcus faecium [31]): 16 µg/mL (≈ 36.1 µM); MIC (Enterococcus faecium [32]): 8 µg/mL (≈ 18 µM); MIC (Enterococcus faecalis [33]): 64 µg/mL (≈ 144 µM); MIC (Enterococcus faecalis [34]): 0.125 µg/mL (≈ 0.282 µM)
CO[C@H]1/C=C/O[C@@]2(C)Oc3c(C)c(O)c4c(O)c(c(/C=N/N5CCN(C)CC5)c(O)c4c3C2=O)NC(=O)/C(C)=C\C=C\[C@H](C)[C@H](O)[C@@H](C)[C@@H](O)[C@@H](C)[C@H](OC(C)=O)[C@@H]1C [RIFAMPIN] |  |  |  |  |  |  |  |  |  |  |  |  |  |  |  |  |  |  |  |  | MIC90 [1]: 0.05 µg/mL (≈ 0.0608 µM)
CC1(CNC2CC2)CN(c2nc3c(cc2F)c(=O)c(C(=O)O)cn3[C@@H]2C[C@@H]2F)C/C1=N/OCc1ccccc1 (some centres undefined) | 4 µg/mL (≈ 7.44 µM) | 32 µg/mL (≈ 59.5 µM) | > 64 µg/mL | > 64 µg/mL | > 64 µg/mL | 64 µg/mL (≈ 119 µM) | 64 µg/mL (≈ 119 µM) | > 64 µg/mL | 64 µg/mL (≈ 119 µM) | 64 µg/mL (≈ 119 µM) | 64 µg/mL (≈ 119 µM) | > 64 µg/mL | 64 µg/mL (≈ 119 µM) | 32 µg/mL (≈ 59.5 µM) | 64 µg/mL (≈ 119 µM) | 64 µg/mL (≈ 119 µM) | 64 µg/mL (≈ 119 µM) | 0.125 µg/mL (≈ 0.233 µM) | 8 µg/mL (≈ 14.9 µM) | 2 µg/mL (≈ 3.72 µM) | MIC (Staphylococcus aureus [22]): 8 µg/mL (≈ 14.9 µM); MIC (Staphylococcus aureus [23]): 16 µg/mL (≈ 29.8 µM); MIC (Staphylococcus aureus [24]): 16 µg/mL (≈ 29.8 µM); MIC [25]: 64 µg/mL (≈ 119 µM); MIC [26]: 16 µg/mL (≈ 29.8 µM); MIC [27]: 16 µg/mL (≈ 29.8 µM); MIC [28]: 16 µg/mL (≈ 29.8 µM); MIC [29]: 32 µg/mL (≈ 59.5 µM); MIC (Streptococcus pneumoniae): 1 µg/mL (≈ 1.86 µM); MIC (Enterococcus faecium [30]): 16 µg/mL (≈ 29.8 µM); MIC (Enterococcus faecium [31]): 32 µg/mL (≈ 59.5 µM); MIC (Enterococcus faecium [32]): 32 µg/mL (≈ 59.5 µM); MIC (Enterococcus faecalis [33]): 64 µg/mL (≈ 119 µM); MIC (Enterococcus faecalis [34]): 2 µg/mL (≈ 3.72 µM)
